Screening results as filed in PubChem BioAssay.
APJ agonist – activates the human apelin receptor APJ. P35414. AID 2520. activation, % at 20 µM. CHO-K1 APJ PathHunter beta-arrestin, luminescence; 0% DMSO wells, 100% apelin. hit rate 0.11% among 330,000;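 active = activation more than six SD over the plate average, tested at 20 µM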;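 also: 0% = DMSO alone and 100% = apelin-13 at 10 nM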
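Assay system: CHO-K1 cells stably expressing ProLink-tagged human APJ and arrestin–beta-gal acceptor. Compound dosing: 20 µM single point, 1% DMSO. Times: 16-18 h seeding, 90 min dark compound exposure, 60 min detection. Detection: beta-gal luminescence. Evaluation: APJ–arrestin association signal. Controls: negative DMSO alone, positive Apelin-13 at 10 nM.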
CCR6 antagonist – CCR6 (human) receptor antagonism; P51684; CHO-K1 CCR6 PathHunter beta-arrestin, luminescence, CCL20-stimulated; inhibition, % at 20 µM; hit rate 0.49% among 340,000; AID 493098;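 active = compounds whose inhibition of the agonist-driven luminescence signal at 20 µM reaches about 50%, limit read from the data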;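 also: cells stimulated with CCL20 at 14 nM final; plate controls were DMSO with CCL20 for no effect and DMSO without agonist for full effect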
APJ antag – antagonists of human APJ apelin receptor; P35414; CHO-K1 APJ beta-arrestin complementation, luminescence; inhibition, % at 20 µM; hit rate 0.32% among 330,000; AID 2521;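 active = inhibition above about 40% at 20 µM, limit read from the data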;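 also: cells challenged with 10 nM apelin-13 agonist together with compound; plate controls were apelin-13 plus DMSO wells for no effect and DMSO wells lacking apelin-13 for full effect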
CXCR6 inh – blocks human CXCR6 beta-arrestin recruitment. inhibition, % at 20 µM. CHO-K1 PathHunter CXCR6 beta-arrestin, luminescence. hit rate 0.36% among 360,000; in the data active = inhibition above about 34%, passing the limit was not always enough;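 also: antagonist mode with CXCL16 agonist at 10 nM final; 0% = 10 nM CXCL16 with DMSO and 100% = unstimulated wells without agonist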
Target sequence (O00574 whole entry, looked up): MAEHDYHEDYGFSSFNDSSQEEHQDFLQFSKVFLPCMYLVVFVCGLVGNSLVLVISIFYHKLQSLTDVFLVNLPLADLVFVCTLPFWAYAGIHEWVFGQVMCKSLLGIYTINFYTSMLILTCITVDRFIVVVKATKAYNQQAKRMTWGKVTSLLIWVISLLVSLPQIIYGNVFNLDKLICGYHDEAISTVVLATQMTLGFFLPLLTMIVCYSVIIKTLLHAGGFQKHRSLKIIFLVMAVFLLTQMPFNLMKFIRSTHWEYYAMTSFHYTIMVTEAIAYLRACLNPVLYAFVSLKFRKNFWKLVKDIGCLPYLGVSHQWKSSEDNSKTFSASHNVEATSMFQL
EBI2 antag – EBI2 (human) antagonism. P32249. hit rate 0.81% among 360,000. EBI2 beta-arrestin recruitment, luminescence, 7a,25-OHC stimulated. inhibition, % at 5 µM; in the data active = inhibition above about 38%;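 also: enzyme fragment complementation signal reports receptor beta-arrestin coupling in cells; 0% = agonist plus DMSO wells and 100% = wells without agonist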
EBI2 antag conf – EBI2 (human) antagonism, single concentration confirmation; inhibition, % at 5 µM; shares compounds with EBI2 antag; AID 651997; EBI2 beta-arrestin luminescence, 7a,25-OHC antagonism; hit rate 29% among 2,400;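 active = inhibition of at least 50%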
EBI2 ag – counter-screen for EBI2 antagonists: EBI2 agonist activity. shares compounds with EBI2 antag. 2,400 tested, under 10 active. EBI2-expressing cells, agonist mode, luminescence, 60 min; 0% vehicle, 100% 7α,25-dihydroxycholesterol control. activation, % at 5 µM;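 active = activation of at least 50%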
bGal cs – counter-screen for EBI2 antagonists: E. coli beta-galactosidase inhibition. shares compounds with EBI2 antag. purified beta-galactosidase, luminescent Galacton Star, 15 min. inhibition, % at 5 µM. hit rate 1% among 2,400. AID 652176;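 active = replicate-average signal at least 3 plate SD below neutral wells, shown as high inhibition, flagging enzyme-inhibiting false positives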;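 also: 0% = DMSO wells with enzyme and 100% = wells lacking enzyme; higher means stronger loss of beta-gal luminescence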
An asterisk follows results filed as active; . = no result shown. In the library only some 1.5% were active in any assay of this set; here they are far more common.

SMILES	APJ agonist	CCR6 antagonist	APJ antag	CXCR6 inh	EBI2 antag	EBI2 antag conf	EBI2 ag	bGal cs
CSc1ccc(C2=CC(=O)C[C@H](c3ccc4c(c3)OCO4)C2)cc1	-4	11	0	2	41*	28	-1	-4
CCOC(=O)C1CCCN(C(=O)/C=C/c2cc(OC)c(OC)c(OC)c2)C1 (stereo unspecified)	-5	-3	2	-3	5	.	.	.
COc1cc(/C=C/C(=O)NCC2CCCCC2)cc(OC)c1OC	2	4	-28	10	52*	40	-1	-19
CCc1ccc2c(c1)NC(=O)C2(C)Cc1ccccc1 (stereo unspecified)	.	.	.	4	2	.	.	.
C=CCc1ccccc1Oc1cc(OC)nc(N)n1	6	9	23	2	-1	.	.	.
C/C(=N\Nc1ncnc2sc(C)c(C)c12)c1ccccn1	1	-27	47*	-23	55*	53*	-2	-5
CCCOc1ccc(C(=O)Nc2ccc3c(c2)OCO3)cc1	-2	0	0	2	52*	20	-1	-8
CCOc1ccc(N(CC(=O)NCCOc2ccc(C)cc2)S(=O)(=O)c2ccccc2)cc1	2	6	3	11	91*	65*	2	4
COc1cccc(-c2cc(NC=O)c3ncc(-c4ccc(C(C)=O)cc4)n3c2)c1	.	.	.	4	23	.	.	.
COc1ccc(/C=N/NC(=O)CN(C)S(=O)(=O)c2ccc(NC(C)=O)cc2)cc1	-1	5	-10	0	-6	.	.	.
CCc1cc2c(=O)oc(-c3ccc(F)cc3)nc2s1	-2	15	-8	13	1	.	.	.
COc1ccc(N(CC(=O)NCCSc2ccc(C)cc2)S(=O)(=O)c2ccccc2)c(OC)c1	5	1	5	1	81*	47	1	2
CCOC1=C2CN(S(=O)(=O)c3ccc(C)cc3)C(c3ccc(C)cc3)CC2N(S(=O)(=O)c2ccc(C)cc2)C(c2ccccc2)C1 (stereo unspecified)	.	.	.	.	1	.	.	.
Cc1ccc(/C=C/C(=O)N2CCCC(C)C2)cc1 (stereo unspecified)	-4	6	6	10	67*	42	0	11
O=C(c1cc(-c2cccs2)on1)N1CCN(C(c2ccccc2)c2ccccc2)CC1	-4	15	21	10	88*	84*	-1	-9
CCOC(=O)c1cccc(NC(=O)/C=C/c2cccc([N+](=O)[O-])c2)c1	-2	-2	6	-3	5	.	.	.
COc1ccc(-n2cc(-c3ccc(Br)cc3)[nH]c2=S)cc1	-1	-7	-6	1	79*	52*	-2	-8
CC(=O)Nc1ccc(S(=O)(=O)N2CCN(CC(O)COc3ccc4ccccc4c3)CC2)cc1 (stereo unspecified)	0	7	-24	-14	57*	24	1	4
O=C1CC(c2ccccc2)CC2=C1C=Nc1ccccc1N2 (stereo unspecified)	2	-8	15	8	53*	21	1	1
CCNC1=C(Cl)C(=O)c2ccccc2C1=O	-1	-11	-27	7	0	.	.	.
CS(=O)(=O)N(CC(=O)N1CCN(c2ccccc2F)CC1)c1cc(C(F)(F)F)ccc1Cl	5	10	16	3	65*	41	-1	-13
COc1ccc(N(CC(=O)Nc2cc(C)ccc2OC)S(=O)(=O)c2c(C)noc2C)cc1	-3	15	15	5	42*	32	-1	-20
Nc1ccc2c(c1)N=[N+]([O-])c1cc(N)ccc1C2	-1	11	-1	8	2	.	.	.
COc1ccc(-c2[nH]n(-c3ccc([N+](=O)[O-])cc3)c(=O)c2C=NCc2ccc(F)cc2)cc1	-3	8	-18	-4	14	.	.	.
Cc1ccccc1NC(=O)c1cc([N+](=O)[O-])ccc1NCCN1C(=O)CCC1=O	-4	7	-9	-2	0	.	.	.
O=C(CCN1C(=O)[C@@H]2Cc3ccccc3CN2C1=O)N[C@H](C(=O)O)c1ccccc1	0	7	17	1	8	.	.	.
COc1cccc(N2CCN(C(=O)CCNS(=O)(=O)c3ccc(F)c(F)c3)CC2)c1	-1	5	-18	-15	-6	.	.	.
